# Experimental data reported in ChEMBL document CHEMBL4725241, “Discovery of BMS-986235/LAR-1219: A Potent Formyl Peptide Receptor 2 (FPR2) Selective Agonist for the Prevention of Heart Failure” (J Med Chem, 2020).
# pEC50, pIC50: −log10 of the molar value. The source made the active and inactive calls. The rule behind the calls is not given here.
# Experiments:
# [1] = molecular target: T1, N-formyl peptide receptor 2 (Homo sapiens, UniProt P25090); experiment: Agonist activity at human FPR2 expressed in HEK 293 cells co-expressing Galpha15 measured every 1.5 sec for 80 sec by Fluo-4 NW staining based scanning fluorometric method; type: cell-based, HEK293
# T1 sequence (P25090 whole entry): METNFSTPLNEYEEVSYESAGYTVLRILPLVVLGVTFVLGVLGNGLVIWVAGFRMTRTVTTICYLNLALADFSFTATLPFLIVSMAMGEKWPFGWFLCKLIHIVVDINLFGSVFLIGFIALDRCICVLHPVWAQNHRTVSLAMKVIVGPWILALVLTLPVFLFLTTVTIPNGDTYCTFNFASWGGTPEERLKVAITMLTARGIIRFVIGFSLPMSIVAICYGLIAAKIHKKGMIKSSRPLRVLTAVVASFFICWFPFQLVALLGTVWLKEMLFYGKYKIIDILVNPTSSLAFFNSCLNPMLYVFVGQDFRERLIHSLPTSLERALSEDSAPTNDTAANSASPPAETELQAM
# In short: (§1)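 HEK293 cells were transiently co-transfected with FPR plus Gα15 (Lipofectamine 2000), then reseeded after 24 h on poly-D-lysine plates and grown one more day. Cells were loaded with Fluo-4 NW for 45 min at 37°C. Compound was added and fluorescence (ex 485/em 525 nm) read for 80 s at 1.5 s intervals. Response = maximal peak minus basal.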
# fMet-Leu-Phe receptor = molecular target: T2, fMet-Leu-Phe receptor (Homo sapiens, UniProt P21462); experiment: Agonist activity at human FPR1 expressed in HEK 293 cells co-expressing Galpha15 measured every 1.5 sec for 80 sec by Fluo-4 NW staining based scanning fluorometric method; type: cell-based, HEK293
# T2 sequence (P21462 whole entry): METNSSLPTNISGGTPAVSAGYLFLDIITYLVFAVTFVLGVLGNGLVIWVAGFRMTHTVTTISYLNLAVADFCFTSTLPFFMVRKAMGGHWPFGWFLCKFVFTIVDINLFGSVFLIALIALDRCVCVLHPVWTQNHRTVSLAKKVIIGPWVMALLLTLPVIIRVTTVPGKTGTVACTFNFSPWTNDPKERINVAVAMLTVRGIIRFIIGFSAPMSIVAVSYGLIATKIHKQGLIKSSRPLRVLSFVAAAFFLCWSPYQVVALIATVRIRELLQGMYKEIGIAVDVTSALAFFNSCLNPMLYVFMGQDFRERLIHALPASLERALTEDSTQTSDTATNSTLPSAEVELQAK
# [2] = molecular target: T3, Formyl peptide receptor 2 (Mus musculus, UniProt O88536); experiment: Agonist activity at mouse FPR2 expressed in HEK 293 cells co-expressing Galpha15 measured every 1.5 sec for 80 sec by Fluo-4 NW staining based scanning fluorometric method; type: cell-based, HEK293; in short: as §1
# T3 sequence (O88536 whole entry): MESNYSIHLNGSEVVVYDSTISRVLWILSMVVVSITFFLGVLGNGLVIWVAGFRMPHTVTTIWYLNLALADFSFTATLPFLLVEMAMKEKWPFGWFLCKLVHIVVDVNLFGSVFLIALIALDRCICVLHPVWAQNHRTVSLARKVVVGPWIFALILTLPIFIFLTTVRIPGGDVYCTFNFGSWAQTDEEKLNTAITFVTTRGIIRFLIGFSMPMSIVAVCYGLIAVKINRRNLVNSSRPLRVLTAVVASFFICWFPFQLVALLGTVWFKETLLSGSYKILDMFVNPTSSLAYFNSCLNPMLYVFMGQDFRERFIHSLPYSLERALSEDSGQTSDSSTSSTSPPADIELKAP
# [3] = In vivo […] in mouse assessed as reduction in LPS-induced neutrophil infiltration in BALF cells at 1 mg/kg, po relative to control; type: functional
# In short: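 Mice were given LPS and dosed orally at 1 mg/kg. Neutrophils in BALF were counted, and percent inhibition was calculated.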
# Cytochrome P450 3A4 = Cytochrome P450 3A4 (Homo sapiens, UniProt P08684); experiment: Inhibition of recombinant human CYP3A4; type: ADME
# Cytochrome P450 3A4, sequence (P08684 whole entry): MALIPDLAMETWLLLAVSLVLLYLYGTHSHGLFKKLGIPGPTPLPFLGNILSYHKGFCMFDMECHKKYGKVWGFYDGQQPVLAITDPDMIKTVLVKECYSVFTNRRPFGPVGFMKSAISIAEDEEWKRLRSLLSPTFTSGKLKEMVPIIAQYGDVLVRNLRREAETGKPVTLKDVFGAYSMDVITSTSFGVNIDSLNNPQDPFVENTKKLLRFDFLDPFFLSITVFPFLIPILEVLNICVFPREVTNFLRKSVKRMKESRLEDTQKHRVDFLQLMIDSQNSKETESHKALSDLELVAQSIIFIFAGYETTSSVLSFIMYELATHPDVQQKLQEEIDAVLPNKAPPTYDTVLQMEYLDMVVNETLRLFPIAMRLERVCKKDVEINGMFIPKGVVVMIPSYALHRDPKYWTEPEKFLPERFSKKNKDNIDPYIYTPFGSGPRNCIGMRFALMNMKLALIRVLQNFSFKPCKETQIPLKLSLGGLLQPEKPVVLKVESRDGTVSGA
# Mus musculus [4] = experiment: Cardioprotective activity in C57BL/6 mouse model of LAD coronary artery ligation-induced myocardial infarction assessed as reduction in LV chamber area at 100 mg/kg, po and measured after 28 days; type: functional, organism-based; details: time 28.0 day
# In short: (§2)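 Male C57BL/6 mice (10-12 weeks) underwent permanent LAD ligation. Captopril was given in drinking water (~100 mg/kg/day). Endpoints were taken at 28 days post-MI, with histomorphometry of LV cross sections for scar length.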
# Mus musculus [5] = experiment: Cardioprotective activity in C57BL/6 mouse model of LAD coronary artery ligation-induced myocardial infarction assessed as reduction in heart weight at 100 mg/kg, po and measured after 28 days; type: functional, organism-based; details: time 28.0 day; in short: as §2
# Mus musculus [6] = experiment: Cardioprotective activity in C57BL/6 mouse model of LAD coronary artery ligation-induced myocardial infarction assessed as reduction in scar length at 0.3 mg/kg, po and measured after 28 days relative to control; type: functional, organism-based; details: time 28.0 day
# In short: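 Male C57BL/6 mice (10-12 weeks) underwent permanent LAD ligation under ketamine/xylazine, with shams having an untightened suture. Compound (0.3 mg/kg/d) or vehicle was given by oral gavage once daily (5 mL/kg) from post-MI day 4 for 24 days. Endpoints were taken at 28 days post-MI; scar length was quantified from LV cross sections.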
structure (smiles),measurement,setting,value
COc1ccc(CCNC(=O)Nc2ccc(Cl)cc2)cc1,pEC50,[1],6.00
COc1cc(F)c([C@@H]2CNC(=O)[C@H]2NC(=O)Nc2ccc(C#N)cc2)c(F)c1,pEC50,fMet-Leu-Phe receptor,6.46
COc1ccc([C@@H]2CNC(=O)[C@H]2NC(=O)Nc2ccc(F)cc2)c(C)c1,pEC50,[1],8.80
COc1ccc([C@@H]2CNC(=O)[C@H]2NC(=O)Nc2ccc(F)cc2)c(Cl)c1,pEC50,[1],8.40
COc1ccc([C@@H]2CNC(=O)[C@H]2NC(=O)Nc2ccc(F)cc2)cc1,pEC50,[1],10.07
COc1ccc([C@@H]2CNC(=O)[C@H]2NC(=O)Nc2ccc(Cl)cc2)cc1,pEC50,[1],10.04
COc1cc(F)c([C@@H]2CNC(=O)[C@H]2NC(=O)Nc2ccc(F)cc2)cc1F,pEC50,fMet-Leu-Phe receptor,7.77
COc1cc(F)c([C@@H]2CNC(=O)[C@H]2NC(=O)Nc2cc3ccccc3s2)c(F)c1,pEC50,fMet-Leu-Phe receptor,5.52
COc1ccc([C@@H]2CNC(=O)[C@H]2NC(=O)Nc2ccc(F)cc2)cc1F,pEC50,[1],9.05
COc1cnc([C@@H]2CNC(=O)[C@H]2NC(=O)Nc2ccc(F)cc2)c(F)c1,pEC50,fMet-Leu-Phe receptor,6.72
COc1cc(F)c([C@@H]2CNC(=O)[C@H]2NC(=O)Nc2ccc(F)c(O)c2)c(F)c1,pEC50,[1],10.06
same,pEC50,fMet-Leu-Phe receptor,7.14
CCOc1cc(F)c([C@@H]2CNC(=O)[C@H]2NC(=O)Nc2ccc(F)cc2)c(F)c1,pEC50,[1],7.85
N#Cc1cc(F)c([C@@H]2CNC(=O)[C@H]2NC(=O)Nc2ccc(F)cc2)c(F)c1,pEC50,[1],8.01
same,pEC50,fMet-Leu-Phe receptor,4.40
COc1cc(F)c([C@@H]2CNC(=O)[C@H]2NC(=O)Nc2ccc(Cl)cc2)c(F)c1,pEC50,fMet-Leu-Phe receptor,6.92
COc1cc(F)c([C@@H]2CNC(=O)[C@H]2NC(=O)Nc2ccc(Cl)s2)c(F)c1,pEC50,fMet-Leu-Phe receptor,5.92
same,pEC50,[2],8.85
same,inhibition in vivo at 1 mg/kg,[3],84%
same,pIC50,Cytochrome P450 3A4,5.25
COc1cc(F)c([C@@H]2CNC(=O)[C@H]2NC(=O)Nc2ccc(Br)cc2)c(F)c1,pEC50,[1],9.72
same,pEC50,fMet-Leu-Phe receptor,7.02
COc1cc(F)c([C@@H]2CNC(=O)[C@H]2NC(=O)Nc2ccc(F)c(F)c2)c(F)c1,pEC50,fMet-Leu-Phe receptor,6.09
same,pEC50,[2],8.07
same,inhibition in vivo at 1 mg/kg,[3],4.9%
same,pIC50,Cytochrome P450 3A4,< 4.70
COc1cc(F)c([C@@H]2CNC(=O)[C@H]2NC(=O)Nc2ccc(C)cc2)c(F)c1,pEC50,[1],8.70
COc1cc(F)c([C@@H]2CNC(=O)[C@H]2NC(=O)Nc2cccc(F)c2)c(F)c1,pEC50,fMet-Leu-Phe receptor,5.77
COc1cc(F)c([C@@H]2CNC(=O)[C@H]2NC(=O)Nc2ccc(Cl)c(O)c2)c(F)c1,pEC50,[1],10.30
same,pEC50,fMet-Leu-Phe receptor,7.40
COc1cc(F)c([C@@H]2CNC(=O)[C@H]2NC(=O)Nc2cc(C)ns2)c(F)c1,pEC50,fMet-Leu-Phe receptor,6.54
CNc1cc(F)c([C@@H]2CNC(=O)[C@H]2NC(=O)Nc2ccc(F)cc2)c(F)c1,pEC50,[1],8.85
COc1cc(F)c([C@@H]2CNC(=O)[C@H]2NC(=O)Nc2ccc(F)cc2)c(F)c1,pEC50,[1],9.85
same,pEC50,fMet-Leu-Phe receptor,6.55
same,pEC50,[2],8.82
same,inhibition in vivo at 1 mg/kg,[3],97%
same,pIC50,Cytochrome P450 3A4,< 4.70
CCc1cc(F)c([C@@H]2CNC(=O)[C@H]2NC(=O)Nc2ccc(F)cc2)c(F)c1,pEC50,[1],8.24
COc1cc(F)c([C@@H]2CNC(=O)[C@H]2NC(=O)Nc2ncc(Cl)s2)c(F)c1,pEC50,[1],8.72
COc1cc(F)c([C@@H]2CNC(=O)[C@H]2NC(=O)Nc2ccc(C)c(O)c2)c(F)c1,pEC50,[1],10.11
same,pEC50,fMet-Leu-Phe receptor,6.00
same,pEC50,[2],9.20
same,inhibition in vivo at 1 mg/kg,[3],55%
same,pIC50,Cytochrome P450 3A4,< 4.70
COc1cc(F)c([C@@H]2CNC(=O)[C@H]2NC(=O)Nc2ccc(Cl)cn2)c(F)c1,pEC50,[1],8.35
O=C(Nc1ccc(F)cc1)N[C@@H]1C(=O)NC[C@H]1c1ccc(Cl)cc1F,pEC50,[1],8.51
same,pEC50,fMet-Leu-Phe receptor,7.54
COc1ccc([C@H]2CNC(=O)[C@@H]2NC(=O)Nc2ccc(Cl)cc2)cc1,pEC50,[1],7.47
COc1cc(F)c([C@@H]2CNC(=O)[C@H]2NC(=O)Nc2ccccc2F)c(F)c1,pEC50,[1],7.37
C[C@H](CS)C(=O)N1CCC[C@H]1C(=O)O,Activity,Mus musculus [4],Active
same,Activity,Mus musculus [5],Active
same,Activity,Mus musculus [6],inactive
COc1ccc([C@@H]2CNC(=O)[C@H]2NC(=O)Nc2ccc(Cl)cc2)cc1 (racemic),pEC50,[1],9.74
COc1ccc([C@@H]2NC(=O)[C@H]2NC(=O)Nc2ccc(Cl)cc2)cc1 (racemic),pEC50,[1],< 7.00
same,pEC50,fMet-Leu-Phe receptor,< 5.00
COc1ccc(CC(CO)NC(=O)Nc2ccc(Cl)cc2)cc1 (racemic),pEC50,[1],8.17
COc1ccc(CC(NC(=O)Nc2ccc(Cl)cc2)C(=O)O)cc1 (racemic),pEC50,[1],7.51
COc1ccc([C@@H]2NC(=O)[C@@H]2NC(=O)Nc2ccc(Cl)cc2)cc1 (racemic),pEC50,[1],7.92
same,pEC50,fMet-Leu-Phe receptor,< 5.00
COc1ccc(CC(C)NC(=O)Nc2ccc(Cl)cc2)cc1 (racemic),pEC50,[1],7.64
COc1ccc([C@@H]2CCNC(=O)[C@H]2NC(=O)Nc2ccc(Cl)cc2)cc1 (racemic),pEC50,[1],9.96
COc1ccc([C@@H]2CNC(=O)[C@@H]2NC(=O)Nc2ccc(Cl)cc2)cc1 (racemic),pEC50,[1],9.04
COc1ccc(CC(NC(=O)Nc2ccc(Cl)cc2)C(N)=O)cc1 (racemic),pEC50,[1],8.44
same,pEC50,fMet-Leu-Phe receptor,< 5.00
"COc1ccc(C2CNC(=O)C2NC(=O)Nc2ccc(Cl)cc2)cc1 (single isomer, unassigned; (+))",pEC50,[1],9.05
"COc1ccc(C2CNC(=O)C2NC(=O)Nc2ccc(Cl)cc2)cc1 (single isomer, unassigned; (-))",pEC50,[1],8.34
